From article PMC4207537 (Journal of Medicinal Chemistry, 2014)
Converted amounts (≈) assume the structure as drawn.

Key:
S. aureus Newman [1] = experiment: Time kill experiments; assay type: cell-based, Staphylococcus aureus; details: for type of killing (bactericidal / bacteriostatic): time kill, up to 24 h
S. aureus Newman [2] = experiment: Membrane potential, DiOC2; assay type: cell-based, Staphylococcus aureus; details: DiOC2(3); up to 4× MIC
How it was run: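 Flow cytometry with the membrane-potential probe DiOC2(3) on S. aureus Newman grown in Mueller–Hinton II to OD600nm ≈ 0.3 and exposed to test compound. CCCP served as positive control and vancomycin as negative control. Three biological replicates were run.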

E. coli topoisomerase IV = E. coli topoisomerase IV (Escherichia coli, UniProt P0AFI2+P20083); experiment: E. coli topoisomerase IV decatenation assay; assay type: biochemical
E. coli topoisomerase IV, sequence (P0AFI2 whole entry): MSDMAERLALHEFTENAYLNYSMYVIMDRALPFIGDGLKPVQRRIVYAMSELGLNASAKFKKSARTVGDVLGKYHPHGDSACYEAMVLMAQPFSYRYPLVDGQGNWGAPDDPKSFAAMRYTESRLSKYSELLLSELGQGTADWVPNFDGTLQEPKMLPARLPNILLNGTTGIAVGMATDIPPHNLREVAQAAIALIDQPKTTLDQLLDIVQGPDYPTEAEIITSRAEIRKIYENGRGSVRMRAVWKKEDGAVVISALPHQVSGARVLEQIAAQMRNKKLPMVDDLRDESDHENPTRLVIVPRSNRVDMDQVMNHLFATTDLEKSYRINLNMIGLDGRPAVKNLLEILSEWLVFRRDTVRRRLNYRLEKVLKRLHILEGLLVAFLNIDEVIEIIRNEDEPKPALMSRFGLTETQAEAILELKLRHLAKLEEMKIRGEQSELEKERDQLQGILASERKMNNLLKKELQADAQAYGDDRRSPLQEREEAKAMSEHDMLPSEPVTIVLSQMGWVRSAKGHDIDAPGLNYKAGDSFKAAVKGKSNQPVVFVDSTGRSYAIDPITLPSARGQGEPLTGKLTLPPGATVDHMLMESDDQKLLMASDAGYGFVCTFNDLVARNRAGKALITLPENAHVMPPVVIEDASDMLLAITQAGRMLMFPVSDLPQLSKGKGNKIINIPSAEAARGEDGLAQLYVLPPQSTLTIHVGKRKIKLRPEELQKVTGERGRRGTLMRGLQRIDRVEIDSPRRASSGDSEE
E. coli topoisomerase IV, sequence (P20083 whole entry): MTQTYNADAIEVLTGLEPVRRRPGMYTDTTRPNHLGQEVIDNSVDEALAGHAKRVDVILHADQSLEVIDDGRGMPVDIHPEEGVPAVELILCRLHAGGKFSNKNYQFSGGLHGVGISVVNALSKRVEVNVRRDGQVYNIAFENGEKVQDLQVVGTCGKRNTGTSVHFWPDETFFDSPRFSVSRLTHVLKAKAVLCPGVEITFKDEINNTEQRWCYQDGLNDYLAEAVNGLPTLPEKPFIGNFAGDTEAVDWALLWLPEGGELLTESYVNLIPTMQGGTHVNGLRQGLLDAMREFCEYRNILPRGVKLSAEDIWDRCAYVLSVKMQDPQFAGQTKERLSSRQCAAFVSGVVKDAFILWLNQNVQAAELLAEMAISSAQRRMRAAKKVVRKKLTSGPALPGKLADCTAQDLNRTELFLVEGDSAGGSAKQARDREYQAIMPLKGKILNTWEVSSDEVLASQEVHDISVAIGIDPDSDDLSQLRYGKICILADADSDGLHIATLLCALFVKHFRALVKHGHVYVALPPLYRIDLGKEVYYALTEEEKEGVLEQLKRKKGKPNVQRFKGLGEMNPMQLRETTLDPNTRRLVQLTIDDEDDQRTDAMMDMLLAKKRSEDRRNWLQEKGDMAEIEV

E. coli topoisomerase I = biological target: T1, E. coli topoisomerase I (Escherichia coli, UniProt P06612); experiment: Relaxation activity of E. coli topoisomerase I; assay type: biochemical
T1 sequence (P06612 1-865): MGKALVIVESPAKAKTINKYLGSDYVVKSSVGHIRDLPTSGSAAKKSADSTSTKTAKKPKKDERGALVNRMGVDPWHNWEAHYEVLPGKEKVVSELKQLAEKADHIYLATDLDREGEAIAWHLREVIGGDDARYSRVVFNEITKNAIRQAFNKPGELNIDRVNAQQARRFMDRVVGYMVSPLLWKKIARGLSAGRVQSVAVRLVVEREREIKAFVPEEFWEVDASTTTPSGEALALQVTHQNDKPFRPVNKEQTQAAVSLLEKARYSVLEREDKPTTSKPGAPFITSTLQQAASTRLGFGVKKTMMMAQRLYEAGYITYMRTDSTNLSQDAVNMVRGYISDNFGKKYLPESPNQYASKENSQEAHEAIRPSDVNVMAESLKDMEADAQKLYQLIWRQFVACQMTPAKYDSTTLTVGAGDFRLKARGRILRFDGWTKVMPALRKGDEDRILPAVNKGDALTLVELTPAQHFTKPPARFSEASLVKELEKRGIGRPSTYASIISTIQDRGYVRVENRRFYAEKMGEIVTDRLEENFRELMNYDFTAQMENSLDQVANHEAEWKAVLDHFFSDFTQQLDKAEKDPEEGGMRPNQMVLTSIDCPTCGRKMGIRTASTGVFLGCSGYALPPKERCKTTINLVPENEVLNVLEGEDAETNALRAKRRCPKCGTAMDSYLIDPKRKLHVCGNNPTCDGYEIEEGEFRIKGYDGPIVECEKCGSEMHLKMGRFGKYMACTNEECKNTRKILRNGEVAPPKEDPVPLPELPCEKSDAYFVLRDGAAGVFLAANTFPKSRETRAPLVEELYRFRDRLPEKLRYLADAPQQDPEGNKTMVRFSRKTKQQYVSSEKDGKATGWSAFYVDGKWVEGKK

E. faecalis (ATCC 33186) = experiment: microbe, parasite or virus in culture; assay type: cell-based; details: Enterococcus faecalis, ATCC33186, read-out: MIC E. faecalis (ATCC 33186)
S. aureus Newman [3] = experiment: Macromolecular synthesis; assay type: cell-based, Staphylococcus aureus; details: 4× MIC
S. aureus Newman [4] = experiment: microbe, parasite or virus in culture; assay type: cell-based; details: Staphylococcus aureus, read-out: MIC against S. aureus Newman
S. aureus Newman [5] = experiment: Selection of spontaneous mutants; assay type: cell-based, Staphylococcus aureus; details: concentrations between 1× and 4× MIC
[6] = system: multidrug-resistant (MDR) strains of clinically relevant Staphylococcus aureus; details: natural olympicin A; cited from earlier work
Clostridium difficile = details: synthetic olympicin A; cited from earlier work
[7] = biological target: Mycobacterium tuberculosis MurE ligase; details: read-out: MurE ligase IC50; ATP-dependent MurE ligase; cited from earlier work
M. tuberculosis (H37Rv) = experiment: MIC, microbroth dilution, M. tuberculosis; assay type: cell-based; details: Mycobacterium tuberculosis, read-out: MIC M. tuberculosis (H37Rv)
[8] = system: Gram-positive bacteria tested (E. faecalis, MSSA, and MRSA); experiment: MIC range over the Gram-positive bacteria tested; assay type: cell-based, Enterococcus faecalis, Staphylococcus aureus; details: range over E. faecalis and S. aureus (MSSA, MRSA) strains

CN[C@H](CC(C)C)C(=O)N[C@H]1C(=O)N[C@@H](CC(N)=O)C(=O)N[C@H]2C(=O)N[C@H]3C(=O)N[C@H](C(=O)N[C@H](C(=O)O)c4cc(O)cc(O)c4-c4cc3ccc4O)[C@H](O)c3ccc(c(Cl)c3)Oc3cc2cc(c3O[C@@H]2O[C@H](CO)[C@@H](O)[C@H](O)[C@H]2O[C@H]2C[C@](C)(N)[C@H](O)[C@H](C)O2)Oc2ccc(cc2Cl)[C@H]1O [vancomycin, reference compound]
type of killing (bactericidal / bacteriostatic) (S. aureus Newman [1]): either bacteriostatic or slowly bactericidal
effect on membrane potential (S. aureus Newman [2]): failed to affect the membrane potential

CCCCCCOc1ccccc1C1CC(=O)c2ccc(O)cc2O1 (stereo not drawn) [Compound 8j, 2-(2-(Hexyloxy)phenyl)-7-hydroxychroman-4-one]
IC50 (E. coli topoisomerase IV): > 1000 µM
IC50 (E. coli topoisomerase I): > 500 µM

CCC(C)C(=O)c1c(O)cc(O)cc1OC/C=C(\C)CCC=C(C)C (stereo not drawn) [Compound 2b, (E)-1-(2-((3,7-Dimethylocta-2,6-dien-1-yl)oxy)-4,6-dihydroxyphenyl)-2-methylbutan-1-one]
MIC (E. faecalis (ATCC 33186)): 1.56 µg/mL (≈ 4.5 µM)

O=C(/C=C/c1ccc(N2CCCCC2)cc1)c1ccc(O)cc1O [Compound 8d, (E)-1-(2,4-Dihydroxyphenyl)-3-(4-(piperidin-1-yl)phenyl)prop-2-en-1-one]
effect on macromolecular synthesis (DNA, RNA, protein) (S. aureus Newman [3]): Several key biosynthetic processes were simultaneously inhibited
IC50 (E. coli topoisomerase IV): 500 to 1000 µM
IC50 (E. coli topoisomerase I): > 500 µM
type of killing (bactericidal / bacteriostatic) (S. aureus Newman [1]): entirely bacteriostatic
effect on membrane potential (S. aureus Newman [2]): dissipated the membrane potential
MIC (S. aureus Newman [4]): 6.25 µg/mL (≈ 19.3 µM)

CC(C)=CCCC(C)CC1CC(=O)c2c(O)cc(O)cc2O1 (stereo not drawn) [Compound 5j, 2-(2,6-Dimethylhept-5-en-1-yl)-5,7-dihydroxychroman-4-one]
effect on macromolecular synthesis (DNA, RNA, protein) (S. aureus Newman [3]): Several key biosynthetic processes were simultaneously inhibited
effect on membrane potential (S. aureus Newman [2]): dissipated the membrane potential
frequency of spontaneous mutants (S. aureus Newman [5]): could not be selected

CC[C@H](C)C(=O)c1c(O)cc(O)cc1OC/C=C(\C)CCC=C(C)C [Compound 2a, (S,E)-1-(2-((3,7-Dimethylocta-2,6-dien-1-yl)oxy)-4,6-dihydroxyphenyl)-2-methylbutan-1-one]
effect on macromolecular synthesis (DNA, RNA, protein) (S. aureus Newman [3]): Several key biosynthetic processes were simultaneously inhibited
MIC against a panel of MDR S. aureus strains [6]: 0.5 to 1 µg/mL
previously reported anti S. aureus activity (MIC) [6]: 0.5 to 1 µg/mL
MIC against Clostridium difficile (Clostridium difficile): 1 to 2 µg/mL
IC50 (E. coli topoisomerase IV): 30 to 60 µM
IC50 (E. coli topoisomerase I): > 500 µM
IC50 [7]: 75 µM
effect on membrane potential (S. aureus Newman [2]): dissipated the membrane potential
MIC (M. tuberculosis (H37Rv)): 200 µg/mL (≈ 577 µM)

CCCCCCCCOc1cc(O)cc(O)c1C(=O)C(C)CC (stereo not drawn) [Compound 2e, 1-(2,4-Dihydroxy-6-(octyloxy)phenyl)-2-methylbutan-1-one]
IC50 (E. coli topoisomerase IV): 30 to 60 µM
IC50 (E. coli topoisomerase I): > 500 µM

CC1(C)C2CC=C(C3CC(=O)c4ccc(O)cc4O3)C1C2 (stereo not drawn) [Compound 3j, 2-(6,6-Dimethylbicyclo[3.1.1]hept-2-en-2-yl)-7-hydroxychroman-4-one]
MIC range against Gram-positive bacteria tested [8]: largely inactive

C=CCOc1ccccc1/C=C/C(=O)c1ccc(O)cc1O [Compound 8a, (E)-3-(2-(Allyloxy)phenyl)-1-(2,4-dihydroxyphenyl)prop-2-en-1-one]
effect on macromolecular synthesis (DNA, RNA, protein) (S. aureus Newman [3]): Several key biosynthetic processes were simultaneously inhibited
IC50 (E. coli topoisomerase IV): 250 to 500 µM
IC50 (E. coli topoisomerase I): > 500 µM
type of killing (bactericidal / bacteriostatic) (S. aureus Newman [1]): rapidly bactericidal
frequency of spontaneous mutants (S. aureus Newman [5]): could not be selected

O=C(O)c1cn(C2CC2)c2cc(N3CCNCC3)c(F)cc2c1=O [ciprofloxacin]
MIC (S. aureus Newman [4]): 0.25 µg/mL (≈ 0.754 µM)

CCCCCCOc1ccccc1/C=C/C(=O)c1ccc(O)cc1O [Compound 8b, (E)-1-(2,4-Dihydroxyphenyl)-3-(2-(hexyloxy)phenyl)prop-2-en-1-one]
IC50 (E. coli topoisomerase IV): 60 to 120 µM
IC50 (E. coli topoisomerase I): > 500 µM

CCCCCCCCOc1ccccc1C1CC(=O)c2ccc(O)cc2O1 (stereo not drawn) [Compound 8k, 7-Hydroxy-2-(2-(octyloxy)phenyl)chroman-4-one]
IC50 (E. coli topoisomerase IV): > 1000 µM
IC50 (E. coli topoisomerase I): > 500 µM

CC1(C)C2CC=C(/C=C/C(=O)c3ccc(O)cc3O)C1C2 (stereo not drawn) [Compound 3g, (E)-1-(2,4-Dihydroxyphenyl)-3-(6,6-dimethylbicyclo[3.1.1]hept-2-en-2-yl)prop-2-en-1-one]
effect on macromolecular synthesis (DNA, RNA, protein) (S. aureus Newman [3]): Several key biosynthetic processes were simultaneously inhibited
IC50 (E. coli topoisomerase IV): 60 to 120 µM
IC50 (E. coli topoisomerase I): > 500 µM
time required to achieve a 3 log reduction in cells (S. aureus Newman [1]; at its MIC (1×)): up to 24 h
type of killing (bactericidal / bacteriostatic) (S. aureus Newman [1]): concentration-dependent killing
effect on membrane potential (S. aureus Newman [2]): dissipated the membrane potential
frequency of spontaneous mutants (S. aureus Newman [5]): could not be selected

CC[C@H]1OC(=O)[C@H](C)[C@@H](O[C@H]2C[C@@](C)(OC)[C@@H](O)[C@H](C)O2)[C@H](C)[C@@H](O[C@@H]2O[C@H](C)C[C@H](N(C)C)[C@H]2O)[C@](C)(O)C[C@@H](C)C(=O)[C@H](C)[C@@H](O)[C@]1(C)O [erythromycin]
MIC (S. aureus Newman [4]): 0.78 µg/mL (≈ 1.06 µM)

C/C(=C\C(=O)OCCCCCCCCC(=O)O)C[C@@H]1OC[C@H](C[C@@H]2O[C@H]2[C@@H](C)[C@H](C)O)[C@@H](O)[C@H]1O [mupirocin, reference compound]
type of killing (bactericidal / bacteriostatic) (S. aureus Newman [1]): either bacteriostatic or slowly bactericidal

CC(C)=CCCC(C)CC1CC(=O)c2c(O)cccc2O1 (stereo not drawn) [Compound 3l, 2-(2,6-Dimethylhept-5-en-1-yl)-5-hydroxychroman-4-one]
MIC range against Gram-positive bacteria tested [8]: not active

CCCCCCCC1CC(=O)c2c(O)cc(O)cc2O1 (stereo not drawn) [Compound 5f, 2-Heptyl-5,7-dihydroxychroman-4-one]
IC50 (E. coli topoisomerase IV): 120 to 250 µM
IC50 (E. coli topoisomerase I): > 500 µM
